Assay outcomes as filed in PubChem BioAssay.
Hits are enriched below; roughly 1.3% of the tested compounds scored in any of these assays.
proCasp7 act: activates human procaspase-7, counter-screen for procaspase-3 activators; P55210; recombinant procaspase-7, Ac-DEVD-pNA absorbance 405 nm; D23A/D198A/D206A triple mutant, cannot self-cleave; scale: DMSO 0, 5 µM enzyme 100; activation, % at 8.5 µM; 0.093% of 330,000 active;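 active means percent activation above the screen-wide mean plus 3 SD, cut at about 25% in these data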
Target sequence (P55210 whole entry D23A/D198A/D206A): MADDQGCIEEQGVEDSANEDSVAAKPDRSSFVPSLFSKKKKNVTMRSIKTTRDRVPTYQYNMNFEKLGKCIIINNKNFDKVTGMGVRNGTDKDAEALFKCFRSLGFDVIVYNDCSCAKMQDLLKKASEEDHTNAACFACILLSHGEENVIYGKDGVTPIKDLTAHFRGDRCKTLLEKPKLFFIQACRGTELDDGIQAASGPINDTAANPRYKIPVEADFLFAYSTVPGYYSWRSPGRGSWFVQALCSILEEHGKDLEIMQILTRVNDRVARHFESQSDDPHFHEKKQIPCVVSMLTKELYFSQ
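Assay system: Uncleavable procaspase-7 mutant enzyme / Input: 2 µM procaspase-7 mutant as dispensed / Dosing: single nominal 8.5 µM compound dose, 0.8% DMSO final / Timing: 1 h enzyme–compound preincubation and 2 h substrate reaction, both 25 °C / Detection: p-Nitroaniline absorbance at 405 nm, read at 0 and 120 min / Replication: singlicate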
procasp3 activ: procaspase-3 (human) activation; P42574; recombinant procaspase-3 D3A, Ac-DEVD-pNA absorbance 405 nm; activation, % at 8.5 µM; 0.11% of 330,000 active;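 active means activation above the mean of all tested compounds plus 3 SD, cut at about 21% in these data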;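 further: 0% = DMSO alone and 100% = DMSO wells spiked with extra 5 µM PC-3 D3A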
Target sequence (P42574 whole entry D9A/D28A/D175A): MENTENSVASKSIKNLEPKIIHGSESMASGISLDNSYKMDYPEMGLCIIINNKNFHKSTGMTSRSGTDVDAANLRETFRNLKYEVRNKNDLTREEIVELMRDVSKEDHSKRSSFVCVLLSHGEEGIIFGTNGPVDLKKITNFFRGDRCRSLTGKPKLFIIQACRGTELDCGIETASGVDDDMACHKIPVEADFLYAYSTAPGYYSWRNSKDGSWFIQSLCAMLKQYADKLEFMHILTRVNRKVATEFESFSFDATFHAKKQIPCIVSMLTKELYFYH
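Technique: 405 nm absorbance of p-nitroaniline, reads at 0 and 120 min; Test system: Procaspase-3 D3A mutant; Incubation: 1 h enzyme-compound preincubation, then 2 h substrate reaction, 25 °C; Repeats: singlicate, each compound tested once; Benchmarks: low control DMSO wells, high control DMSO plus 5 µM PC-3 D3A.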
CHT PAM: human CHT allosteric activation; CHT-expressing cells, membrane potential dye, choline EC20; stronger effect = higher value; LV-AA mutant CHT in HEK293 cells; B-score at 10 µM; 0.49% of 310,000 active;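 active means initial fluorescence not abnormally high and integrated response B-score, plate-corrected, over 3 SD above library mean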
CHT block: inhibits the human high affinity choline transporter; Q9GZV3; CHT-expressing cells, membrane potential dye, choline response; stronger effect = lower value; B-score at 10 µM; 0.86% of 310,000 active;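 active means B-score over 3 SD under the library average, and starting fluorescence ratio not unusually high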;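 further: choline stimulus applied at its EC90 after an EC20 pre-addition; B-score computed on integrated fluorescence ratio after choline addition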
Numbers without * were called inactive; i = inactive; . = not tested or not shown; ! = repeats disagree.

SMILES	proCasp7 act	procasp3 activ	CHT PAM	CHT block
Cc1[nH]n(-c2ccc(Br)cc2)c(=O)c1/C=N/NC(=O)c1ccccc1	.	.	i	-5.37*
COc1ccc(C(C)NCCC(c2ccc(OC(C)C)cc2)c2ccccc2OC)cc1 (stereo unspecified)	.	.	7.69*	i
Cc1c(Cl)c(C(=O)Nc2nc3ccccc3n2CCN2CCCCC2)nn1C	3.0	-4.0	9.68*	i
CCOC(=O)/C(C#N)=C1\SS/C(=C(/C#N)C(=O)OCC)S1	-19.4	-25.7	i	-5.49*
Cc1ccc2nc3c(cc(C(=O)NC4CCCC4)c(=N)n3CCCn3ccnc3)c(=O)n2c1	-8.0	-13.0	6.4*	i
COc1cc2c(C(=O)NCCCN3CC(C)CC(C)C3)cn(CC(C)C)c(=O)c2cc1OC (stereo unspecified)	5.5	10.9	i	-5.77*
CCOc1c(OC(C)=O)ccc(/C=C2\N=C(SCC)SC2=O)c1[N+](=O)[O-]	-1.1	-2.6	i	-5.82*
COc1ccc(Cc2c3cc(OC)c(OC)cc3cc[n+]2C)cc1OC	1.4	-2.4	12.1*	i
C/C(=N\NC(=O)c1ccc(Br)cc1)C1C(=O)c2ccccc2C1=O	4.4	-3.4	i	-6.93*
Cc1c[nH]c2cccc(OCC(CNC(C)(C)C)OC(=O)c3ccccc3)c12 (stereo unspecified)	7.7	5.4	i	-11.3*
O=[N+]([O-])c1ccccc1S(=O)(=O)N1CCN(S(=O)(=O)c2ccc3c(c2)OCCO3)CC1	7.8	-1.9	.	.
CC(C)NC(=O)CSc1nc(Cc2ccccc2)nc2ccccc12	10.7	-5.0	i	i
Cc1ccc(CN2C(=O)/C(=C\c3ccc(C(=O)NCc4cccnc4)cc3)Oc3ccccc32)cc1	24.8	26.9*	i	i
CCCNS(=O)(=O)c1cccc(C(=O)NNC(=O)c2cc(C)oc2C)c1	4.9	2.1	i	i
CC1(C)CC(=O)C2=C(C1)OC(N)=C([N+](=O)[O-])C2c1cccs1 (stereo unspecified)	-22.9	-11.7	i	i
CCCCN(CC)CCCNC(=S)Nc1ccc2nc(N3CCN(CC)CC3)cc(C)c2c1	-6.3	-5.0	i	-11.1*
O=C(O)c1ccc(-c2sc(Nc3ccccc3)n[n+]2-c2ccccc2)cc1	-8.1	3.2	i	i
O=C1c2ccccc2C(=O)N1CCSc1nc2ccccc2c(=O)n1CCCN1CCOCC1	0.6	4.5	i	i
CNS(=O)(=O)c1cccc(C(=O)OCc2cc(=O)oc3c(C)c(O)ccc23)c1	2.6	0.3	i	-6.33*
Cc1ccc(C)c(N2CCN(C(=O)C3CCCN(c4ncnc5c4nc4n5CCCCC4)C3)CC2)c1 (stereo unspecified)	10.8	12.3	i	-7.44*
CC(C)(C)C(=O)N(Cc1ccc(Cl)cc1)c1cnccn1	2.5	6.0	i	i
Cc1ccsc1C1Nc2ccc3ncccc3c2C2=C1C(=O)CCC2 (stereo unspecified)	5.0	0.8	i	i
CCOc1cc(/C=C2/C(=N)N3C(=NC2=O)SN=C3S(C)(=O)=O)ccc1OS(=O)(=O)c1ccccc1	2.6	-7.0	i	-5.55*
COc1ccccc1NC(=O)C(C)N(C)CC(=O)Nc1cccc2ccccc12 (stereo unspecified)	-1.5	-3.3	.	.
O=C(O)CN1C(=O)/C(=C\c2cc([N+](=O)[O-])ccc2OCc2ccccc2Cl)SC1=S	-8.5	-13.0	i	-6.17*
SMILES	proCasp7 act	procasp3 activ	CHT PAM	CHT block
Cc1ccc(NC(=O)CC(O)(C(F)(F)F)C(F)(F)F)c(Br)c1	5.1	5.4	i	-5.16*
COc1ccc(C(=O)c2cc([N+](=O)[O-])ccc2N2CCOCC2)cc1	2.2	-5.6	10.5*	i
COc1ccc(Cl)cc1NC(=O)C(C)OC(=O)C1=NNC(=O)CC1 (stereo unspecified)	6.7	-7.3	.	.
COCCN1Cc2cccc(C(=O)NCC3CCN(CC(C)C)C3)c2C1=O (stereo unspecified)	9.9	10.4	i	i
CCOc1ccc(/C=C/C(=O)Oc2ccc(OC)cc2)cc1	8.2	0.1	i	i
Brc1ccc(-c2csc(N3CCC(c4ccccc4)C3)n2)cc1 (stereo unspecified)	10.9	34.5*	i	i
COc1cccc(NC2=C(Cl)C(=O)OC2OC(=O)c2ccco2)c1 (stereo unspecified)	-17.3	-6.5	i	i
COc1cc(/C=C2\SC(=S)N(NS(=O)(=O)c3ccccc3)C2=O)ccc1O	-0.2	-21.4	i	i
CCOC(=O)c1nc(N2CCN(C(=O)OCC)CC2)c2c3c(sc2n1)CCCC3	-13.6	-1.9	i	-5.9*
C#CCOCCOCCOCCNc1nc(N2CCN(C(=O)[C@H](CCCCN)n3cc(C(N)CO)nn3)CC2)nc(N2CCN(C(=O)[C@H](CCCCN)n3cc(C(N)COC(=O)C(F)(F)F)nn3)CC2)n1 (stereo partly specified)	10.4	7.5	7.1*	i
COc1ccccc1C(=O)Nc1ccnn1C1CCN(Cc2cc(C)c(C)cc2C)CC1	-6.0	-0.9	i	-5.27*
CCSc1nc(N)c2c3c(sc2n1)CN(C)CC3	-2.6	5.0	6.29*	i
CCOCc1cc(CN2CCCC(CNC(=O)c3ccco3)C2)ccc1OC (stereo unspecified)	9.5	-0.6	i	i
Cc1ccc(NC(=O)CSc2nc3ccccc3c(=O)n2CCCN2CCCCC2)cc1C	9.2	-1.7	7.28*	i
Cc1nn(-c2ccccc2)c(C)c1NC(=O)COc1ccc(Br)cc1Cl	3.6	4.2	i	i
Cc1cccc(OCCC(=O)Nc2ccc(C)c(S(=O)(=O)N3CCCCC3)c2)c1	1.9	0.9	i	i
COc1ccc(CCNc2nc(-c3ccncc3)cs2)cc1OC	-0.3	4.7	i	i
COc1ccccc1C(=O)Nc1ccc2c(c1)nc(CN1CCCCC1)n2C	-4.5	-4.2	i	i
COc1ccc(C(C)=O)cc1Cn1cnc2c(cnn2C)c1=O	14.9	6.1	i	i
CC(=O)Nc1ccc(C(=O)OCC(=O)Nc2c(C)n(C)n(-c3ccccc3)c2=O)cc1	-9.4	-6.0	.	.
CN(C)c1ccc(/C=N/NC(=S)NCc2ccccc2)cc1	32.0*	89.8*	i	i
Cc1cc(N2CCOCC2)nc2ccc(NC(=O)CCC(=O)N3CCC(C)CC3)cc12	7.1	9.4	i	i
Cc1ccc(N(C)S(=O)(=O)c2ccc(-c3cnc(C4CC4)o3)cc2)cc1	-2.8	0.6	6.43*	i
Cc1cc(C)nc(N2CCC(C(=O)NCc3ccco3)CC2)n1	12.2	5.8	i	i
O=C(CNC(=O)c1cc(Cl)cc([N+](=O)[O-])c1)NC1CC1	4.8	4.2	.	.
Cc1ccccc1N=C1c2cc([N+](=O)[O-])ccc2-c2ncccc21	4.6	-7.0	9.66*	i
O=C(NNC(=O)c1ccccc1C(=O)O)c1ccc(-c2ccccc2)cc1	-0.7	1.3	i	-6.66*
O=C(NC1CCCC1)C(c1ccncc1)N(Cc1ccccc1)C(=O)Cc1cccs1 (stereo unspecified)	-5.2	4.8	i	i
C=CCn1cc(C(=O)NCCCOCC)c(=O)c2cc(S(=O)(=O)N(CC)CC)ccc21	7.6	2.2	i	i
